Compounds with a hit are over-represented: about 3.5% of the library has one in this group of screens.
ERAP1 HTS inh: inhibitors of human ERAP1 aminopeptidase; AID 652197; 340,000 compounds, 0.15% hits; inhibition, % at 10.7 µM; Q9NZ08; recombinant ERAP1, Leu-AMC fluorescence, 60 min;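 active = mean replicate inhibition of at least 30%, or all replicates individually reaching that 30% level; inactive = mean below 30% and not every replicate reaching it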;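 note: 0% = neutral control wells and 100% = L-leucinethiol positive control wells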
Target sequence (Q9NZ08 whole entry, looked up): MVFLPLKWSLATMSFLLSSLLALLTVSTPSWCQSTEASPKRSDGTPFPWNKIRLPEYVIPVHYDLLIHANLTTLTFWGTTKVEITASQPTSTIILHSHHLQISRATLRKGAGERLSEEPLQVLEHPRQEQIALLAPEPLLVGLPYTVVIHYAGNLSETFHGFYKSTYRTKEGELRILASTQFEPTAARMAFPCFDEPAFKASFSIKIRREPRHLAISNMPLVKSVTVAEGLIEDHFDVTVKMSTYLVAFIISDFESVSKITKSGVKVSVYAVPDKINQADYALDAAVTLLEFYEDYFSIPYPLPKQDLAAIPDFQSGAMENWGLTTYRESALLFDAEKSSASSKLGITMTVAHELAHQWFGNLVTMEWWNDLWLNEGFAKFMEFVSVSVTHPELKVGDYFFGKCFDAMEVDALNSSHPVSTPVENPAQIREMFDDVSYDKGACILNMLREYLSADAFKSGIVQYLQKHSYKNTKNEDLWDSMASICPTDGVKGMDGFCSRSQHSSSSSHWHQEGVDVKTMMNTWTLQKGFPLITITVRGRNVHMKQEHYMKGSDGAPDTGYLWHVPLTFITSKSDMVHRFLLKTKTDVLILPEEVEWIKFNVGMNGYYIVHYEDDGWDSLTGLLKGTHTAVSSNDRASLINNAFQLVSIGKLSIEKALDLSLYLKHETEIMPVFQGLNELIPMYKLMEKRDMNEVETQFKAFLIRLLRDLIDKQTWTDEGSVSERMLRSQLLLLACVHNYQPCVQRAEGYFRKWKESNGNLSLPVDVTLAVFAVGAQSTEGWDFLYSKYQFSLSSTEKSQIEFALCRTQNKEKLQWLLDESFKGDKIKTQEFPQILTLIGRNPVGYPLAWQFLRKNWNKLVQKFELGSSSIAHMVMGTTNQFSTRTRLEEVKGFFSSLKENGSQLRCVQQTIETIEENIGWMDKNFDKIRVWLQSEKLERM
MITF act: increases MITF-driven TRPM1 promoter luciferase signal | AID 588334 | SK-MEL-5 TRPM1-promoter luciferase, 24 h; % of positive control, neutral wells = 0 | 300,000 compounds, 0.75% hits | activation, % at 12.5 µM;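 active = mean activation of at least 80% with every replicate also reaching 80%; inconclusive = mean reaches 80% but some replicate falls short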;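 note: 0% = neutral control wells and 100% = parthenolide positive control wells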
Wnt act: activates Wnt/beta-catenin signaling in a reporter cell assay; activator, plate reader; activation, % at 9.35 µM; 300,000 compounds, 1.2% hits; in the data active = activation above about 30%, passing the limit was not always enough; inconclusive = no clear call, values can overlap the other calls;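 note: 0% = neutral control wells and 100% = positive control wells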
esBAF inh: inhibitors of esBAF chromatin remodeling in mouse ES cells; Bmi1-luciferase knock-in reporter, 24 h; 100% = twice the neutral-well signal; reporter increase, % at 12.5 µM; 350,000 compounds, 2% hits; AID 602393; in the data active = activation above about 40%; inconclusive = no clear call, values can overlap the other calls;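 note: 0% = median of the plate's neutral control wells and 100% = double that signal; a rise in the Bmi1 reporter signal indicates esBAF inhibition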
Cneo AK release: causes C. neoformans cell lysis; lysis activity, % at 15 µM; 360,000 compounds, 0.2% hits; adenylate kinase release luminescence, 4 h; normalised: neutral wells 0, clomiphene wells 100;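 active = mean lysis activity across replicates of at least 80%, whatever share of replicates individually reach that level; inactive = mean lysis activity below 80%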
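read-out = cell lysis signal | test system = log-phase Cryptococcus neoformans yeast cells | input = cells at 5 × 10^6 per mL | medium = fresh YPD growth medium | signal = luminescent adenylate kinase detection reagent | timing = 4 h at 37 °C static, read 1 h later | dosing = single dose | controls = Clomiphene as positive lysis control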
HIV Env fusion: inhibitors of HIV Env-mediated cell fusion; HeLa-JRFL Env/CEM21 cell fusion, luciferase; inhibition, % at 12.3 µM; 360,000 compounds, 1.1% hits;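 active = mean replicate inhibition score of at least 50 and every replicate individually at or above 50; inconclusive = only one of the two criteria met; inactive = mean below 50 and not all replicates reaching 50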;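 note: 0% = plate neutral controls and 100% = maraviroc near 300 nM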
Starred values were filed as active, the others as inactive; ? = inconclusive; · = no result given; ! = not confirmed by another sample; [ ] = dose if it differs, or a comment.

SMILES	ERAP1 HTS inh	MITF act	Wnt act	esBAF inh	Cneo AK release	HIV Env fusion
O=C(O)CSCC(=O)Nc1ccc(-c2nc3ccccc3s2)cc1	·	·	13.0	·	-12.0	16.1
CCNC(=O)[C@H]1[C@H](CO)[C@H]2Cn3c(ccc(-c4ccc(F)cc4)c3=O)[C@H]2N1Cc1cc(F)ccc1F	1.2	·	·	1.4	45.6	·
C=C[C@@H]1c2cc(C)ccc2N(S(=O)(=O)c2ccc(C)cc2)[C@H](c2ccccc2C(F)(F)F)C1(C#N)C#N	-1.7	·	-5.5	-10.0	0.9	56.3*
COc1ccc(C2c3c(-c4ccccc4O)n[nH]c3C(=O)N2CCc2ccc(OC)c(OC)c2)cc1 (centres undefined)	·	·	·	-2.3	4.1	91.4*
CCN(CC)c1ccc(S(=O)(=O)N2CCCCC2)cc1NC(=O)CSCc1c(C)noc1C	0.3	-10.5	-3.2	8.5	-0.2	62.3*
NC(=O)c1cccc(-c2csc(C(O)c3cccc(Cl)c3)n2)c1 (centres undefined)	-0.2	·	-0.8	3.6	-8.3	-10.7
CC(=O)Nc1ccc2[nH]c3ccccc3c2c1	·	30.7	·	9.7	·	·
CC(C)C1COC(c2cccc3ccccc23)=N1 (centres undefined)	3.2	73.9	39.2*	54.6*	0.6	-120.2
COc1cccc(NC(=O)CSc2nnc(Cc3cccs3)n2-c2ccc(C)cc2)c1	·	-32.6	·	9.8	2.4	84.2*
COc1ccc2cc(CCNC(=O)c3ccco3)c(=O)[nH]c2c1	-0.5	53.5	34.0*	36.9	1.5	-83.8
C[C@@H]1CCCCO[C@@H](CN(C)C(=O)Nc2ccccc2)[C@H](C)CN([C@H](C)CO)C(=O)c2cc(NC(=O)NC3CCCCC3)ccc2O1	3.4	·	·	9.3	0.1	-24.9[16.7 µM]
CC1(C)C2CCC(C2)C1(C)NC(=O)CNCC1CCCCC1 (centres undefined)	0.9	12.4	-10.3	·	·	61.4*
O=C(Nc1ccc(F)c(Cl)c1)c1csc(COCCO)n1	-1.1	·	23.0	50.9*	0.0	-13.5
CCC(=O)N[C@@H]1CC[C@H](CC(=O)NCc2cc(F)cc(F)c2)O[C@H]1CO	0.3	·	·	3.7	-1.1	-1.1[16.7 µM]
COCC#Cc1cnc2c(c1)C(=O)N([C@H](C)CO)C[C@H](C)[C@@H](CN(C)C(=O)c1cccc(F)c1)O2	5.2	·	·	-2.3	-6.6	-1.8[16.7 µM]
C[C@@H]1CCCCO[C@H](CN(C)C)[C@@H](C)CN([C@H](C)CO)C(=O)c2cc(NC(=O)c3ccccc3)ccc2O1	-0.8	·	·	-3.7	1.6	9.6[16.7 µM]
Cc1nc(N2CCC(C)CC2)c2oc3ccccc3c2n1	·	-9.5	·	-10.6	·	·
COc1ccccc1C(=O)Nc1ccc(NC(=O)c2ccco2)cn1	-0.1	92.0*	17.9	64.2*	·	-6.0
O=C(c1ccc2c(c1)OCO2)N1CC(=O)N2[C@H](CO)[C@H](c3ccc(C#CCC4CCCC4)cc3)[C@@H]2C1	-3.8	·	·	·	·	·
Cc1ccc(NCC(=O)c2ccc(C)cc2)cc1	2.8	84.4*	14.8	-36.8	2.2	-30.4
CS(=O)(=O)Nc1cccc2cccnc12	·	-13.4	1.9	-10.9	-0.1	·
CCn1cc(S(=O)(=O)CC(=O)Nc2ccc3c(c2)OCO3)c2ccccc21	5.9	·	34.8*	7.9	-2.7	9.7
CCC(C)(C)c1ccc(OCCCC[n+]2ccccc2)c(C(C)(C)CC)c1	24.4	-98.6	-19.3	·	·	76.9*
C[C@H]1CN([C@@H](C)CO)C(=O)Cc2cc(NC(=O)Nc3ccc4c(c3)OCO4)ccc2O[C@@H]1CN(C)S(=O)(=O)c1cccs1	·	·	·	3.4	1.9	9.7[16.7 µM]
Cc1csc(SCc2nnc(-c3ccc(Cl)cc3)o2)n1	·	50.4	·	59.8*	·	·
SMILES	ERAP1 HTS inh	MITF act	Wnt act	esBAF inh	Cneo AK release	HIV Env fusion
O=C(CSc1ccccc1F)Nc1ccc2c(c1)OCO2	-0.4	98.7*	5.2	30.3	0.0	-44.9
COc1ccc(CN(C)C[C@H]2OCCCC[C@H](C)Oc3ccc(NS(C)(=O)=O)cc3C(=O)N([C@@H](C)CO)C[C@@H]2C)cc1	1.0	·	·	-4.2	54.5	2.9[16.7 µM]
O=C(NCC[C@@H]1CC[C@@H](NC(=O)C2CCCC2)[C@H](CO)O1)Nc1ccc(Cl)cc1	-0.4	·	·	22.3	2.6	-6.1[16.7 µM]
COc1ccccc1OCC(=O)N/N=C/C=C/c1ccc([N+](=O)[O-])o1	7.2	-75.2	68.9*	·	0.9	-7.9
C[C@@H]1CN([C@@H](C)CO)C(=O)c2cccc(NC(=O)Nc3ccc4c(c3)OCO4)c2O[C@@H]1CN(C)S(=O)(=O)c1ccc(Cl)cc1	3.6	·	·	5.3	-4.2	·
CC(=O)Nc1cnc(-c2cc(C)c(O)c(C)c2)cn1	-2.3	·	0.3	71.5*	-2.5	-44.0
Cc1ccnc(NC(=O)C2CC(=O)N(c3ccc4c(c3)OCCO4)C2)c1 (centres undefined)	-2.3	99.1*	46.1*	-24.9	-4.1	-36.8
COc1ccc(NC(=O)COC(=O)C23CC4CC(CC(O)(C4)C2)C3)cc1Cl	1.8	85.7*	39.4*	9.9	-3.5	-22.2
COc1ccc(C(=O)Nc2nnc(SCC(=O)NC3CCCC3)s2)c(OC)c1	-5.3	-11.8	12.8	·	-25.0	-7.5
COc1cc(OC)cc(-c2cc3ccccc3c(=O)o2)c1	-0.6	40.0	9.1	47.6*	2.3	·
O=C(C[C@H]1CC[C@@H]2[C@H](COC[C@H](O)CN2S(=O)(=O)c2cccc(Cl)c2)O1)NCCCN1CCOCC1	1.5	·	·	-4.9	-3.1	·
CCSS(=O)(=O)c1cccc2cccnc12	95.5*	·	2.8	·	3.3	-2.2
CN1C(=O)c2cc(NC(=O)C3CCCCC3)ccc2OC[C@@H]2O[C@H](CC(=O)NCCc3ccncc3)CC[C@H]21	-0.9	·	·	-1.3	-1.6	14.6[16.7 µM]
CCN1C(=O)[C@H]2[C@@H](c3ccc(C)cc3)N3C(=O)N(c4cccc(Cl)c4)C(=O)[C@@]3(CC)[C@H]2C1=O	3.1	5.5	-2.5	-4.3	2.5	95.9*
CC(C)NC(=O)N(C)C[C@@H]1Oc2c(NC(=O)c3ccc(-c4nccs4)cc3)cccc2C(=O)N([C@H](C)CO)C[C@@H]1C	-2.1	·	·	-3.3	-1.0	9.8[16.7 µM]
CN1C(=O)c2cc(NC(=O)NC3CCCC3)ccc2OC[C@H]2O[C@H](CC(=O)O)CC[C@H]21	-0.7	·	·	-3.9	-1.4	·
Cc1csc(SCC(=O)Nc2ccc3c(c2)OCCO3)n1	-1.0	44.5	21.5	·	·	-70.3
CCSc1nnc(-c2cccs2)o1	·	43.5	4.5	43.6*	·	-63.4
COc1cc2sc3ccc(-c4ccc5[nH]ccc5c4)cc3c(=O)c2cc1OC	·	130.2*	11.7	51.2*	25.0	-110.5
Cc1cc(C(=O)OCC(=O)NC2CC2)ccc1[N+](=O)[O-]	-1.3	4.4	0.8	3.1	-0.6	·
CCC(C)Sc1cc(-c2nc3ccccn3c2NC2CCCCC2)ccc1OC (centres undefined)	-0.7	4.7	-21.9	-8.9	-0.8	59.1*!
Cc1cccc2nc(=S)n(C(=O)c3ccco3)n12	·	58.2	·	74.5*	-5.1	-264.6
CCc1nc2ccc(C(=O)NCCc3ccco3)cc2nc1CC	·	87.4*	·	52.9*	-2.4	·
C[C@@H]1CCCCO[C@@H](CN(C)C(=O)Cc2ccccc2)[C@@H](C)CN([C@@H](C)CO)C(=O)c2cc(NC(=O)Nc3ccc4c(c3)OCO4)ccc2O1	-2.2	·	·	2.2	11.2	12.3[16.7 µM]
CC(C)NC(=O)[C@@]1(c2ccc([N+](=O)[O-])cc2)CC(=O)N(CC23CC4CC(CC(C4)C2)C3)[C@@H]1c1ccc(CO)cc1	0.7	·	·	·	4.5	-1.2[16.7 µM]
COC(=O)C1=C(C)Nc2nc3ccccc3n2C1c1cc(OC)c(OC)c(OC)c1 (centres undefined)	2.8	·	44.2*	·	-3.4	15.9
CCOc1ncccc1C(=O)OCC(=O)c1cc(C)n(Cc2ccco2)c1C	·	41.3	46.3*	58.3*	-6.3	-70.7
